From ChEMBL document CHEMBL2176975, “Novel toll-like receptor 2 ligands for targeted pancreatic cancer imaging and immunotherapy” (J Med Chem, 2012)
Non-standard residues stand in square brackets, D forms with d. Residues, ends and D or L forms follow the SMILES beside them. *: point of attachment. Propyl(2R-PamO,3-PamO) = CCCCCCCCCCCCCCCC(=O)OC[C@H](C*)OC(=O)CCCCCCCCCCCCCCC; X1 = CC(=O)NCCCOCCOCCOCCCNC(=O)COCC(=O)*; Palmitoyl = CCCCCCCCCCCCCCCC(=O)*

Columns and labels:
[1] = target: T1, Toll-like receptor 2 (Homo sapiens, UniProt O60603); experiment: Agonist activity at human TLR2 expressed in HEK293 cells assessed as induction of NF-kappaB signaling after 24 hrs by luminescence based luciferase reporter gene assay relative to 1 ug/mL of SAA; format: functional, cell-based
Procedure, shortened: (§1)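 HEK-293/hTLR2 reporter cells transiently transfected with NF-κB-luciferase plasmid pNifty-Luc, stimulated 24 h with test compound at 1 μg/mL; luciferin-induced luminescence read. Fold enhancement taken versus serum amyloid A at 1 μg/mL or 10 μg/mL; n = 4.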

[2] = target: T1, Toll-like receptor 2; experiment: Agonist activity at human TLR2 expressed in HEK293 cells assessed as induction of NF-kappaB signaling after 24 hrs by luminescence based luciferase reporter gene assay relative to 10 ug/mL of SAA; format: functional, cell-based; procedure, shortened: as §1
[3] = species: Mus musculus; experiment: Toxicity in Trp1455/9M peptide immunized C57BL/6 mouse at 50 ug measured after 34 of immunization; format: organism-based; settings: in vivo
[4] = species: Mus musculus; experiment: Immunomodulatory activity in Trp1455/9M peptide immunized C57BL/6 mouse assessed as Trp1455/9M specific CD8+ T cells in blood at 50 ug using Trp1455/9M/ H-2Db staining measured after 21 of immunization by FACS analysis; format: functional, T-cell
Procedure, shortened: (§2)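 C57BL/6 mice, 6-8 weeks, immunized iv with 100 μg Trp1 455/9M peptide, 50 μg anti-CD40 antibody and 50 μg TLR2 agonist in 200 μL. Submandibular blood on days 7, 21, 34, red cells lysed, stained 40 min on ice with CD8a antibody, Trp1 455/9M/H-2Db tetramer and anti-MHC II; % tetramer-positive CD8+ cells by flow cytometry; three mice per group, mean and SD.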

[5] = target: T1, Toll-like receptor 2; experiment: Agonist activity at human TLR2 expressed in HEK293 cells assessed as induction of NF-kappaB signaling after 24 hrs by luminescence based luciferase reporter gene assay; format: functional, cell-based
[6] = species: Mus musculus; experiment: Immunomodulatory activity in Trp1455/9M peptide immunized C57BL/6 mouse assessed as Trp1455/9M specific CD8+ T cells in blood at 50 ug using Trp1455/9M/ H-2Db staining measured after 34 of immunization by FACS analysis; format: functional, T-cell; procedure, shortened: as §2
[7] = species: Mus musculus; experiment: Immunomodulatory activity in Trp1455/9M peptide immunized C57BL/6 mouse assessed as Trp1455/9M specific CD8+ T cells in blood at 50 ug using Trp1455/9M/ H-2Db staining measured after 7 of immunization by FACS analysis; format: functional, T-cell
Procedure, shortened: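 C57BL/6 mice, 6-8 weeks old, immunized i.v. (200 μL) with a mixture of 100 μg Trp1_455/9M peptide, 50 μg anti-CD40 antibody (FGK45.5) and 50 μg TLR2 agonist. Submandibular blood taken, red cells lysed with ammonium chloride, stained 40 min on ice with CD8a, Trp1_455/9M/H-2Db tetramer and anti-MHC class II. Tetramer+ % of CD8+ cells read by flow cytometry; three mice per group.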

[8] = target: T1, Toll-like receptor 2; experiment: Displacement of Eu-DTPA from human TLR2 expressed in HEK293 cells after 1 hr; format: cell-based
Procedure, shortened: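 Live-cell europium TRF competition binding in HEK-293/hTLR2 (poly-D-lysine plates) or SU.86.86 cells grown 2 days to ~80% confluence. Unlabeled ligand 1 μM to 0.01 nM plus 90 nM Eu-DTPA-labeled tracer, 1 h at 37°C; three washes, enhancement solution 30 min at 37°C, read at 340 nm excitation/615 nm emission with time delay.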

T1 sequence (O60603 whole entry): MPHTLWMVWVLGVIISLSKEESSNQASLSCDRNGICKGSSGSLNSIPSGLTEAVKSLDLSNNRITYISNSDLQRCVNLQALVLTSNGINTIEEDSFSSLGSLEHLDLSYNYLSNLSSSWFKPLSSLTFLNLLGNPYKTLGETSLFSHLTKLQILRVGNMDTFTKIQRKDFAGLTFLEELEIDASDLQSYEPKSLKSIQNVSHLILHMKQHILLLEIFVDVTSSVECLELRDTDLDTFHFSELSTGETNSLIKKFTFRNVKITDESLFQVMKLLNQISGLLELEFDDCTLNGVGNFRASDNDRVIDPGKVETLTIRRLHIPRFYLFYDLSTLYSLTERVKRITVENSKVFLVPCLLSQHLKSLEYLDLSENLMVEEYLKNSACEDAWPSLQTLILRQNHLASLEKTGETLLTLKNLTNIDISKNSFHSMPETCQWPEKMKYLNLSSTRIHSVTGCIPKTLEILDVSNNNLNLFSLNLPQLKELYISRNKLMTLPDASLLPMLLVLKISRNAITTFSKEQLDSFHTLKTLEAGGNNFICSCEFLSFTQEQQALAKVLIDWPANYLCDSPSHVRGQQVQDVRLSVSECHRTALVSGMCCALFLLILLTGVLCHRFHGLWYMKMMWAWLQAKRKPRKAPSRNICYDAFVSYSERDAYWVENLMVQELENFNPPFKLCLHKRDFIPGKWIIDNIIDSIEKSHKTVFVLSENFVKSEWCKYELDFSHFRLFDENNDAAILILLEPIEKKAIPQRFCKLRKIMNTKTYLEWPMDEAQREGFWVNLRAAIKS

Structure (SMILES) | fold change (FC) [1] | fold change (FC) [2] | Activity [3] | Activity [4] | EC50 [5] | Activity [6] | Activity [7] | Ki [8]
CCCCCCCCCCCCCCCC(=O)OC[C@H](CSC[C@H](NC(=O)COCC(=O)NCCCOCCOCCOCCCNC(C)=O)C(=O)N[C@H](CO)C(=O)N[C@H](CCCNC(=N)N)C(=O)N[C@H](Cc1ccccc1)C(=O)N[C@H](CC(=O)O)C(=O)N[C@H](CCC(=O)O)C(=O)N[C@H](CC(=O)O)C(=O)N[C@H](CC(=O)O)C(=O)N[C@H](CC(C)C)C(=O)N[C@H](CCC(=O)O)C(N)=O)OC(=O)CCCCCCCCCCCCCCC (X1-C(Propyl(2R-PamO,3-PamO))[dS][dR][dF][dD][dE][dD][dD][dL][dE]-NH2) | 11 | 4.2 | – | – | – | – | – | –
CCCCCCCCCCCCCCCC(=O)OC[C@H](CSC[C@H](NC(=O)COCC(=O)NCCCOCCOCCOCCCNC(C)=O)C(=O)NCC(=O)N[C@H](CO)C(=O)NCCCOCCOCCOCCCNC(=O)COCC(N)=O)OC(=O)CCCCCCCCCCCCCCC | 14 | 5.2 | Non-toxic | 14.6% | 20 nM | 6.63% | 49.6% | 25 nM
CCCCCCCCCCCCCCCC(=O)OC[C@H](CSC[C@H](NC(=O)COCC(=O)NCCCOCCOCCOCCCNC(C)=O)C(=O)NCC(=O)N[C@@H](CO)C(=O)N[C@@H](CCC(N)=O)C(=O)N[C@@H](CC(N)=O)C(=O)N[C@@H](CC(C)C)C(=O)N[C@@H](C)C(=O)N[C@@H](CO)C(=O)N[C@@H](CC(C)C)C(=O)N[C@@H](CCC(=O)O)C(=O)N[C@@H](CCC(=O)O)C(N)=O)OC(=O)CCCCCCCCCCCCCCC (X1-C(Propyl(2R-PamO,3-PamO))GSQNLASLEE-NH2) | 13 | 4.8 | – | – | – | – | – | –
CCCCCCCCCCCCCCCC(=O)OC[C@H](CSC[C@H](N)C(=O)N[C@@H](CO)C(=O)N[C@@H](CCCCN)C(=O)N[C@@H](CCCCN)C(=O)N[C@@H](CCCCN)C(=O)N[C@@H](CCCCN)C(=O)O)OC(=O)CCCCCCCCCCCCCCC (H-C(Propyl(2R-PamO,3-PamO))SKKKK-OH) | – | – | Non-toxic | 18.4% | 3.7 nM | 11.3% | 56.6% | –
CCCCCCCCCCCCCCCC(=O)N[C@@H](CSC[C@@H](COC(=O)CCCCCCCCCCCCCCC)OC(=O)CCCCCCCCCCCCCCC)C(=O)N[C@@H](CO)C(=O)N[C@@H](CCCCN)C(=O)N[C@@H](CCCCN)C(=O)N[C@@H](CCCCN)C(=O)N[C@@H](CCCCN)C(=O)O (Palmitoyl-C(Propyl(2R-PamO,3-PamO))SKKKK-OH) | – | – | Non-toxic | 16.8% | 23 nM | 10.2% | – | –
